Shown are actives, neighbours in structure and some others; about 1.5% of the full set was active somewhere.
EBI2 block: EBI2 (human) antagonism | AID 651636 | inhibition, % at 5 µM | 360,000 compounds, 0.81% hits | EBI2 beta-arrestin recruitment, luminescence, 7a,25-OHC stimulated | P32249; in the data active means inhibition above about 38%;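 further: enzyme fragment complementation signal reports receptor beta-arrestin coupling in cells; 0% = agonist plus DMSO wells and 100% = wells without agonist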
Target sequence (P32249 whole entry, looked up, the tested form may be a part): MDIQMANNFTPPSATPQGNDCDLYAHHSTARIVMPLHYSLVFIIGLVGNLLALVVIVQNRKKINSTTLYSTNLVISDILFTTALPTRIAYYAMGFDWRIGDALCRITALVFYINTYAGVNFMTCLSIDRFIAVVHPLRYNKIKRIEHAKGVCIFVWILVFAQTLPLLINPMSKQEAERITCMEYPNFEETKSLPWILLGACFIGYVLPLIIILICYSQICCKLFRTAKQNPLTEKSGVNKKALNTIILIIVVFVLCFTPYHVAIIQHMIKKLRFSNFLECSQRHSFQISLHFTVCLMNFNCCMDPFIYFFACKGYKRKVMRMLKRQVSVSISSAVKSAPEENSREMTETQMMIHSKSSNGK
APJ antag: blocks the human apelin receptor APJ. CHO-K1 APJ beta-arrestin complementation, luminescence. AID 2521. 330,000 compounds, 0.32% hits. P35414. inhibition, % at 20 µM;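 active means inhibition above about 40% at 20 µM, limit read from the data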;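 further: cells challenged with 10 nM apelin-13 agonist together with compound; plate controls were apelin-13 plus DMSO wells for no effect and DMSO wells lacking apelin-13 for full effect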
Target sequence (P35414 whole entry, looked up): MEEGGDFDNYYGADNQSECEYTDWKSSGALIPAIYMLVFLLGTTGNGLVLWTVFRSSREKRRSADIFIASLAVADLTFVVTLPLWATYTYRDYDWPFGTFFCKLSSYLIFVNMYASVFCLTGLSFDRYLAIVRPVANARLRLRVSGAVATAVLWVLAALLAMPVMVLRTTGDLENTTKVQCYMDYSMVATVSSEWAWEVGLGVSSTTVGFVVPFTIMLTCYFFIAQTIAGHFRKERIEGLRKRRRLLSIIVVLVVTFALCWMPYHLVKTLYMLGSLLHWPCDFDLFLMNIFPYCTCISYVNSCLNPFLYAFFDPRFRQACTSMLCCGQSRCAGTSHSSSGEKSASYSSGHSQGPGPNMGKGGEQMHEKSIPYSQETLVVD
CCR6 antag: antagonists of human CCR6 receptor; P51684; 340,000 compounds, 0.49% hits; AID 493098; inhibition, % at 20 µM; CHO-K1 CCR6 PathHunter beta-arrestin, luminescence, CCL20-stimulated;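 active means compounds whose inhibition of the agonist-driven luminescence signal at 20 µM reaches about 50%, limit read from the data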;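 further: cells stimulated with CCL20 at 14 nM final; plate controls were DMSO with CCL20 for no effect and DMSO without agonist for full effect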
CXCR6 inh: blocks human CXCR6 beta-arrestin recruitment. O00574. CHO-K1 PathHunter CXCR6 beta-arrestin, luminescence. inhibition, % at 20 µM. 360,000 compounds, 0.36% hits. AID 602244; in the data active means inhibition above about 34%, passing the limit was not always enough;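 further: antagonist mode with CXCL16 agonist at 10 nM final; 0% = 10 nM CXCL16 with DMSO and 100% = unstimulated wells without agonist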
APJ ag: APJ receptor agonism; P35414; CHO-K1 APJ PathHunter beta-arrestin, luminescence; 0% DMSO wells, 100% apelin; activation, % at 20 µM; 330,000 compounds, 0.11% hits; AID 2520;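 active means activation more than six SD over the plate average, tested at 20 µM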;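 further: 0% = DMSO alone and 100% = apelin-13 at 10 nM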
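Material: engineered CHO-K1 APJ arrestin reporter cells; amount: 1000 CHO-K1 reporter cells seeded per well; incubation: compound stimulation 90 min at 25 °C, detection 60 min; signal: luminescent beta-gal fragment complementation, chemiluminescent substrate; read-out basis: APJ agonist activity; controls: DMSO-only wells as negative, 10 nM Apelin-13 as positive control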
APJ antag confirm: APJ receptor antagonism confirmation. 950 compounds, 66% hits. APJ beta-arrestin recruitment, luminescence, antagonist mode. shares compounds with APJ antag. AID 2766. inhibition, % at 20 µM; in the data active means inhibition above about 50%
CXCR6 antag conf: CXCR6 antagonism confirmation, single concentration; shares compounds with CXCR6 inh; CHO-K1 CXCR6 PathHunter beta-arrestin, luminescence; inhibition, % at 20 µM; 700 compounds, 65% hits;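 active means mean inhibition over four retests above 40%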;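 further: receptor stimulated with 10 nM CXCL16 agonist; beta-galactosidase fragment complementation upon beta-arrestin recruitment to receptor; plate controls were CXCL16 plus DMSO for no effect and DMSO without CXCL16 for full effect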
An asterisk follows results filed as active; x = not tested or not shown.

SMILES | EBI2 block | APJ antag | CCR6 antag | CXCR6 inh | APJ ag | APJ antag confirm | others
O=C(CN1C(=O)NC2(CCCC2)C1=O)Nc1ccccc1 | -8.3 | 11.0 | 5.7 | -12.3 | -1.4 | x
O=c1oc(-c2cccc(Cl)c2)nc2c1cnn2-c1ccccc1 | 19.9 | 13.2 | 8.7 | 16.9 | -3.4 | x
COc1ccc(OC)c(NC(=O)c2nc(S(=O)(=O)Cc3ccccc3)ncc2Cl)c1 | 84.9* | 63.5* | 83.6* | 58.7* | -8.7 | 95.6* | CXCR6 antag conf=68.8*
Oc1cccc2ccc(/C=C/c3cccs3)nc12 | 40.2* | 52.7* | 72.4* | 50.2* | -8.0 | 51.3* | CXCR6 antag conf=51.2*
CC(C)(CO)CNC1CCCN(C2Cc3ccccc3C2)C1 (stereo not drawn) | -0.5 | -12.5 | 1.8 | 2.5 | -0.7 | x
Cc1ccc(Oc2ccccc2NC(=O)CN2C(=O)NC3(CCCC3)C2=O)cc1 | -4.8 | -0.6 | -7.3 | 43.1* | 0.6 | x | CXCR6 antag conf=10.0
CC1CN(Cc2nc3c(c(=O)n(C)c(=O)n3C)n2CCCO)CC(C)O1 (stereo not drawn) | 2.1 | 9.1 | 16.8 | -3.2 | -3.0 | x
Oc1[nH]c2c(Cl)cc(Cl)cc2c1N=NC(=S)NCC1CCCO1 (stereo not drawn) | 29.1 | 40.2* | 58.0* | 36.5 | -1.3 | 64.5*
C=CCOC(=O)Nc1c(C(=O)OC)[nH]c2ccccc12 | -7.4 | -12.4 | 3.5 | -1.7 | -2.1 | x
Cc1ccc(NC(=S)NNc2ccc(C(=O)O)cc2[N+](=O)[O-])cc1C | 8.1 | 42.0* | 36.3 | 40.9* | -6.2 | 49.9 | CXCR6 antag conf=42.2*
O=C(CCCOc1ccccc1)N1CCN(S(=O)(=O)c2cccc(F)c2)CC1 | 37.2 | 15.0 | 13.3 | -2.5 | -7.5 | x
Nc1cccc2c1C(=O)N(C(=O)/C=C/c1ccc(F)cc1)C2=O | 1.6 | 35.6 | 60.9* | 48.3* | 0.4 | x | CXCR6 antag conf=38.3
COC(=O)C(C(C)C)N1CCc2c(C)nc3c(C#N)cnn3c21 (stereo not drawn) | 2.5 | 8.0 | 0.1 | 5.8 | -4.0 | x
CS(=O)(=O)c1ncc(Cl)c(C(=O)Nc2ccc(OC(F)F)cc2)n1 | -2.7 | 44.1* | 57.0* | 46.9* | -4.3 | 72.2* | CXCR6 antag conf=60.2*
CCC(=O)Nc1ccc(N2CCCCC2)c(C(=O)Nc2ccc(OC)cc2)c1 | 9.0 | -4.2 | 16.5 | -5.2 | 0.6 | x
COc1ccc(S(=O)(=O)N2CCCN(CC(=O)Nc3ccc(OC)c(Cl)c3)CC2)cc1 | 21.3 | 7.0 | 2.6 | -18.3 | 1.2 | x
O=C(Nc1cccc(C(=O)N2CCOCC2)c1)c1ccc([N+](=O)[O-])cc1 | 2.1 | -10.0 | 0.0 | -0.3 | 2.9 | x
Cc1cc(C)c2c(CN3CCCCC3)cc(=O)oc2c1 | 5.9 | 42.7* | 17.5 | -1.8 | -0.6 | 22.4
O=C(NC(=S)Nc1ccccc1O)c1cccnc1 | 5.8 | 46.8* | 59.5* | 41.8* | -8.4 | 48.0 | CXCR6 antag conf=43.1*
Cc1ccsc1/C=C/c1ccc2cccc(O)c2n1 | 41.1 | 45.6* | 74.3* | 59.5* | -11.0 | 41.3 | CXCR6 antag conf=66.4*
Fc1ccc(CNC(=S)Nc2ccccc2Cl)cc1 | -10.2 | -3.8 | -6.9 | 47.1* | -0.9 | x | CXCR6 antag conf=8.9
O=C(NC(N1CCOCC1)C(Cl)(Cl)Cl)c1cc([N+](=O)[O-])cc([N+](=O)[O-])c1 (stereo not drawn) | -24.5 | -70.8 | -5.9 | -21.4 | 5.2 | x
CCC(=O)OCCNc1cc(Sc2nc3ccccc3s2)c2nonc2c1[N+](=O)[O-] | 27.0 | 68.1* | 109.0* | 89.3* | -5.3 | 85.8* | CXCR6 antag conf=100.9*
Cc1cccc2cc(C3CC(c4ccco4)=NN3C(=O)CCC(=O)O)c(Cl)nc12 (stereo not drawn) | -11.2 | -6.3 | -1.9 | -0.3 | 2.2 | x
O=C(CN1C(=O)C2C3CCC(C3)C2C1=O)OCC(=O)c1cccc([N+](=O)[O-])c1 (stereo not drawn) | 22.1 | 60.8* | 61.8* | 37.0 | -11.8 | 88.9*
SMILES | EBI2 block | APJ antag | CCR6 antag | CXCR6 inh | APJ ag | APJ antag confirm | others
Cc1cc(N2C(=O)C(O)=C(C(=O)c3cc4ccccc4o3)C2c2cccc(Br)c2)no1 (stereo not drawn) | 11.4 | 31.3 | 4.0 | 4.6 | -3.5 | x
COc1ccc(NC(=O)C2CCCN2C(=O)Nc2ccccc2)cc1OC (stereo not drawn) | -8.2 | -0.8 | 1.3 | -3.9 | -7.8 | x
Cc1sc2nc(SCC(=O)Nc3c(C)n(C)n(-c4ccccc4)c3=O)n(C)c(=O)c2c1C | -13.2 | 8.9 | 4.3 | -3.8 | -4.7 | x
COc1cc(/C=C/[N+](=O)[O-])ccc1OC(=O)c1cc2ccccc2oc1=O | -7.9 | 45.9* | 28.9 | 76.0* | -1.7 | 91.4* | CXCR6 antag conf=68.8*
CCCCN1C[C@H](O)[C@@H](O)[C@H](O)[C@H]1CO | 3.9 | -3.4 | -1.6 | -6.7 | 2.0 | x
COc1cc(/C=C(\C#N)c2nc(-c3cc4ccccc4oc3=O)cs2)ccc1O | 21.9 | 53.3* | 60.2* | 49.3* | -9.4 | 76.1* | CXCR6 antag conf=49.3*
NC(=S)n1[nH]c(-c2ccc([N+](=O)[O-])cc2)c(N=Nc2ccc(Cl)cc2)c1=O | 26.3 | x | 45.1 | 24.3 | x | x
O=c1c(O)c(-c2cccs2)oc2ccccc12 | 0.8 | -10.8 | 14.0 | 1.8 | -1.5 | x
CC(/C=C1\SC(=S)N(NC(=O)c2ccncc2)C1=O)=C\c1ccccc1 | 13.7 | 3.4 | 7.1 | 3.3 | 0.8 | x
CCOC(=O)Cn1nc(C)c(NC(=O)c2cccc([N+](=O)[O-])c2)c1C | -11.7 | x | 3.0 | -6.5 | x | x
CNc1ccc(/C=C(\C#N)c2ccccn2)cc1[N+](=O)[O-] | 4.6 | 3.0 | 9.0 | 6.2 | -3.5 | x
COc1cc(/C=N/NC(=O)Nc2cccc3nsnc23)cc(OC)c1OC | -4.0 | x | -19.0 | 1.3 | x | x
COc1cc(/C=C/c2ccc3cccc(OC)c3n2)c(OC(C)=O)c([N+](=O)[O-])c1 | 28.9 | 44.6* | 52.9* | 41.0* | -8.5 | 74.7* | CXCR6 antag conf=43.7*
Fc1ccc(NC(=S)NNc2ncc(C(F)(F)F)cc2Cl)c(F)c1 | 18.8 | 72.1* | 91.9* | 80.8* | -7.0 | 98.5* | CXCR6 antag conf=75.8*
O=C1NCCN1c1ncc([N+](=O)[O-])s1 | -6.2 | -11.9 | -4.2 | -3.0 | 3.9 | x
Cc1ccc(NCC(=O)c2ccc(C)cc2)cc1 | 3.7 | 16.6 | 82.5* | 44.0* | -11.2 | x | CXCR6 antag conf=57.8*
COC(=O)CCC(=O)c1oc2ccccc2c1N | -8.0 | -29.4 | -13.7 | -3.4 | 0.0 | x
FC(F)Oc1ccc(NC(=S)NCc2ccccc2)cc1 | -3.7 | -17.3 | -6.4 | -0.1 | -0.4 | x
CCOc1ccc(/C=C2\SC(=S)N(Nc3ccccc3)C2=O)cc1OC | 5.7 | -0.2 | 0.5 | 4.9 | -1.7 | x
COC(=O)CSc1[nH]c2ccc(Br)cc2c1[N+](=O)[O-] | 17.7 | 41.1* | 60.8* | 40.8* | -7.4 | 55.4* | CXCR6 antag conf=46.3*

Bioassay records (PubChem)
